Data on 13 compounds can be found in ChEMBL document CHEMBL1147739, “Identification of the key residue of calcitonin gene related peptide (CGRP) 27-37 to obtain antagonists with picomolar affinity at the CGRP receptor” (J Med Chem, 2006).

pKi: −log10 of the molar value. *1 amine or outer side, *2 acyl side, *3 side chain or, on linkers, in order; H or OH if unused. Where a SMILES comes first, the peptide text is derived from it. [ ]: non-standard residue; d: D form. X2 = COC(=O)[C@@H]1[C@@H](N[*:1])[C@H]1C(=O)[*:2]; X1 = COC(=O)[C@H]1[C@H](N[*:1])[C@@H]1C(=O)[*:2]

Assay [1] addresses T1, Calcitonin-gene-related peptide receptor, CALCRL/RAMP1 (Homo sapiens, UniProt O60894+Q16602). Put plainly: Antagonist activity on halphaCGRP-induced cAMP accumulation at human neuroblastoma SK-N-MC cells. The conditions noted are these: read-out: pA2 (converted). In kind it is functional, cell-based. The procedure, abridged: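 SK-N-MC cells detached with PBS-EDTA, washed in HEPES/glucose Hank's, ~2 million cells/mL in buffer with 1 mM IBMX and 1% BSA. Preincubated 15 min at 37 °C, then 15 min with hRCGRP (10-5-10-12 M) alone or with fixed antagonist (10 or 100 nM). cAMP extracted with HCl, AlphaScreen read-out. Agonist EC50 shifts gave concentration ratios, and apparent pA2 = log((CR-1)/[B]). Three experiments in triplicate.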

Assay [2] concerns the target T1, Calcitonin-gene-related peptide receptor, CALCRL/RAMP1. Put plainly: Displacement of [3H-propionyl-K24] from halphaCGRP expressed in human neuroblastoma SK-N-MC cells. It is filed as cell-based. The procedure, abridged: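 Whole SK-N-MC cells, 3 million/mL in Tris pH 7.4 buffer with NaCl, MgCl2, Pefabloc and 1% BSA. Incubated 90 min at room temperature with 1 nM [3H-propionyl-K24]-hRCGRP 8-37 and competitor (10-5-10-14 M). Separated by centrifugation with a cold wash, then β-counted. IC50 by nonlinear regression, converted to Ki by Cheng-Prusoff with tracer KD. Three experiments in triplicate.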
(Loss of bound radioactivity is the signal in a displacement assay; it reports binding, not function.)

For assay [3] the target is unchanged. In words: Displacement of [125I-Tyr10] from halphaCGRP expressed in human neuroblastoma SK-N-MC cells. It is filed as cell-based.

T1 sequence (O60894 whole entry): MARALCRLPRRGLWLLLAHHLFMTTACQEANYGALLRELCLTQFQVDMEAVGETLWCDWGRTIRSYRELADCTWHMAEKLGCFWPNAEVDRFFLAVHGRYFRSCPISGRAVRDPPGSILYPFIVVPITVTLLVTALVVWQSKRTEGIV
T1 sequence (Q16602 whole entry): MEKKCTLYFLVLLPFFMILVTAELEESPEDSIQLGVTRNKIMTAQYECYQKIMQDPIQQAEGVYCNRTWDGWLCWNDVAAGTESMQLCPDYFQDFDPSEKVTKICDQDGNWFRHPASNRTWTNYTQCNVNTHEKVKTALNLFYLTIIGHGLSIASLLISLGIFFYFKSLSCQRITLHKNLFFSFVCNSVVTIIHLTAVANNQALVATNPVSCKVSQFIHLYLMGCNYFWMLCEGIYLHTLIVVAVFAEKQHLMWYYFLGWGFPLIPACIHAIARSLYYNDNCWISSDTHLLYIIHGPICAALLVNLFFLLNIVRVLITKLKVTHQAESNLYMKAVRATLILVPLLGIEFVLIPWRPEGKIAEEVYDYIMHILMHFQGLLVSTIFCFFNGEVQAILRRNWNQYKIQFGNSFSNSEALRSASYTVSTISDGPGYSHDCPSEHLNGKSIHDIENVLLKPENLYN

As usually defined, the pKi is −log10 of the Ki, conventionally taken in molar units. Take `CC(C)[C@H](NC(=O)[C@H](CC(=O)O)NC(=O)[C@@H](NC(=O)C(C)(C)NC(=O)[C@@H](NC(=O)[C@@H](N)Cc1ccccc1)C(C)C)[C@@H](C)O)C(=O)NCC(=O)N1CCC[C@H]1C(=O)N[C@@H](Cc1ccccc1)C(=O)N[C@@H](C)C(=O)N[C@@H](Cc1ccccc1)C(=O)O`: in assay [1], the Kb was 10 nM. Besides, the pKi in assay [2] was 11.70.

On to `CC(C)[C@H](NC(=O)[C@H](CC(=O)O)NC(=O)[C@@H](NC(=O)[C@@H]1Cc2ccccc2CN1C(=O)[C@@H](NC(=O)[C@@H](N)Cc1ccccc1)C(C)C)[C@@H](C)O)C(=O)NCC(=O)N1CCC[C@H]1C(=O)N[C@@H](Cc1ccccc1)C(=O)N[C@@H](C)C(=O)N[C@@H](Cc1ccccc1)C(=O)O`, for which the Kb in assay [1] is 6.31 nM. The pKi in assay [2] is 10.70.

With `COC(=O)[C@H]1[C@H](NC(=O)CNC(=O)[C@@H](NC(=O)[C@H](CC(N)=O)NC(=O)[C@@H](NC(=O)[C@@H]2CCCN2C(=O)[C@@H](NC(=O)[C@@H](N)Cc2ccccc2)C(C)C)[C@@H](C)O)C(C)C)[C@@H]1C(=O)N[C@@H](Cc1ccccc1)C(=O)N[C@@H](C)C(=O)N[C@@H](Cc1ccccc1)C(=O)O` (H-FVPTNVG[X1]FAF-OH), the pKi in assay [2] was less than 5.00.

Consider `COC(=O)[C@@H]1[C@@H](NC(=O)CNC(=O)[C@@H](NC(=O)[C@H](CC(N)=O)NC(=O)[C@@H](NC(=O)[C@@H]2CCCN2C(=O)[C@@H](NC(=O)[C@@H](N)Cc2ccccc2)C(C)C)[C@@H](C)O)C(C)C)[C@H]1C(=O)N[C@@H](Cc1ccccc1)C(=O)N[C@@H](C)C(=O)N[C@@H](Cc1ccccc1)C(=O)O` (H-FVPTNVG[X2]FAF-OH), for which the pKi in assay [2] is less than 5.00.

As to `COC(=O)[C@@H]1[C@@H](NC(=O)[C@@H](NC(=O)[C@@H](N)Cc2ccccc2)C(C)C)[C@H]1C(=O)N[C@H](C(=O)N[C@@H](CC(=O)O)C(=O)N[C@H](C(=O)NCC(=O)N1CCC[C@H]1C(=O)N[C@@H](Cc1ccccc1)C(=O)N[C@@H](C)C(=O)N[C@@H](Cc1ccccc1)C(=O)O)C(C)C)[C@@H](C)O`, the negative-log Ki (pKi) in assay [2] was less than 5.00.

Turning to `COC(=O)[C@H]1[C@H](NC(=O)CNC(=O)[C@@H](NC(=O)[C@H](CC(=O)O)NC(=O)[C@@H](NC(=O)[C@@H]2CCCN2C(=O)[C@@H](NC(=O)[C@@H](N)Cc2ccccc2)C(C)C)[C@@H](C)O)C(C)C)[C@@H]1C(=O)N[C@@H](Cc1ccccc1)C(=O)N[C@@H](C)C(=O)N[C@@H](Cc1ccccc1)C(=O)O` (H-FVPTDVG[X1]FAF-OH), in assay [2], the pKi was less than 5.00.

Regarding `COC(=O)[C@H]1[C@H](NC(=O)[C@@H](NC(=O)[C@@H](N)Cc2ccccc2)C(C)C)[C@@H]1C(=O)N[C@H](C(=O)N[C@@H](CC(=O)O)C(=O)N[C@H](C(=O)NCC(=O)N1CCC[C@H]1C(=O)N[C@@H](Cc1ccccc1)C(=O)N[C@@H](C)C(=O)N[C@@H](Cc1ccccc1)C(=O)O)C(C)C)[C@@H](C)O`, the pKi in assay [2] was 9.15.

On to `COC(=O)[C@@H]1[C@@H](NC(=O)CNC(=O)[C@@H](NC(=O)[C@H](CC(=O)O)NC(=O)[C@@H](NC(=O)[C@@H]2CCCN2C(=O)[C@@H](NC(=O)[C@@H](N)Cc2ccccc2)C(C)C)[C@@H](C)O)C(C)C)[C@H]1C(=O)N[C@@H](Cc1ccccc1)C(=O)N[C@@H](C)C(=O)N[C@@H](Cc1ccccc1)C(=O)O` (H-FVPTDVG[X2]FAF-OH), for which the pKi in assay [2] was less than 5.00.

For `CC(C)[C@H](NC(=O)[C@H](CC(=O)O)NC(=O)[C@@H](NC(=O)[C@@H]1C[C@@H](O)CN1C(=O)[C@@H](NC(=O)[C@@H](N)Cc1ccccc1)C(C)C)[C@@H](C)O)C(=O)NCC(=O)N1CCC[C@H]1C(=O)N[C@@H](Cc1ccccc1)C(=O)N[C@@H](C)C(=O)N[C@@H](Cc1ccccc1)C(=O)O`, the Kb in assay [1] was 31.6 nM. For the same compound, the pKi in assay [2] was 11.22.

Regarding `CC(C)[C@H](NC(=O)[C@H](CC(=O)O)NC(=O)[C@@H](NC(=O)[C@@H]1CCCCN1C(=O)[C@@H](NC(=O)[C@@H](N)Cc1ccccc1)C(C)C)[C@@H](C)O)C(=O)NCC(=O)N1CCC[C@H]1C(=O)N[C@@H](Cc1ccccc1)C(=O)N[C@@H](C)C(=O)N[C@@H](Cc1ccccc1)C(=O)O`, the pKi in assay [2] is less than 5.00.

Turning to H-FVPTDVGAFAF-OH, the pKi was 7.11 in assay [3] and 7.87 in assay [2].

For H-FVATDVGPFAF-OH, the Kb in assay [1] was 25.1 nM. In assay [2], the pKi was 8.08.

For `CC(C)[C@H](NC(=O)[C@H](CC(=O)O)NC(=O)[C@@H](NC(=O)[C@@H]1CCCN1C(=O)[C@@H](NC(=O)[C@@H](N)Cc1ccccc1)C(C)C)[C@@H](C)O)C(=O)NCC(=O)N1CCC[C@H]1C(=O)N[C@@H](Cc1ccccc1)C(=O)N[C@@H](C)C(=O)N[C@@H](Cc1ccccc1)C(=O)O`, the pKi in assay [3] was 7.85; in assay [2], 10.70.
